From ChEMBL document CHEMBL1811853, “Design and evaluation of 3-aminopyrazolopyridinone kinase inhibitors inspired by the natural product indirubin” (Bioorg Med Chem, 2011)
Values after ≈ are worked out from the molar mass of the structure shown.

Key:
[1] = biological target: T1, Protein kinase C zeta type (Homo sapiens) (UniProt Q05513); test: Inhibition of PKCz at 30 uM by microfluidic mobility shift assay
T1 sequence (whole entry): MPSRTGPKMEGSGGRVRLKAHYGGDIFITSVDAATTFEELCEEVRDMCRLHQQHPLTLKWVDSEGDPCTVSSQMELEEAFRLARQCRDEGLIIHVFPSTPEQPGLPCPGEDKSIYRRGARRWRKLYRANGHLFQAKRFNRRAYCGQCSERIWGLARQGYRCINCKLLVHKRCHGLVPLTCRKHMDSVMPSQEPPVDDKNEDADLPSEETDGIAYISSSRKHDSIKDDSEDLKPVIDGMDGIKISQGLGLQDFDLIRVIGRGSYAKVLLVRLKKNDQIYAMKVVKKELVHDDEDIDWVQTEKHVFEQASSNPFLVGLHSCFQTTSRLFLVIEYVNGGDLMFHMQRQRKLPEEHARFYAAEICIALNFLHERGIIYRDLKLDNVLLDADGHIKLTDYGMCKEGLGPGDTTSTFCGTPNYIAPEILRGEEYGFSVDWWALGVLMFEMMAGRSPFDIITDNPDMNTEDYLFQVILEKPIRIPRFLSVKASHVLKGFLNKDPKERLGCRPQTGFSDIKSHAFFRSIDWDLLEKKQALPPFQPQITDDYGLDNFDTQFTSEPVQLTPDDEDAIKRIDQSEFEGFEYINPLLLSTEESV
How it was run: (§1)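 Single-concentration screen, singlicate, 30 uM final (diluted from 1 mM DMSO solutions), fluorescently tagged peptide substrate appropriate to each kinase, ATP at apparent Km for each protein. Phosphorylated and unphosphorylated peptides separated electrophoretically; conversion is the phosphorylated peak area over the sum of both peaks. No-inhibitor and no-ATP controls; H89 reference on each plate.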

[2] = biological target: Proto-oncogene tyrosine-protein kinase Src (Homo sapiens, UniProt P12931); test: Inhibition of SRC at 30 uM by microfluidic mobility shift assay; how it was run: as §1
[3] = biological target: Tyrosine-protein kinase ABL1 (Homo sapiens, UniProt P00519); test: Inhibition of ABL at 30 uM by microfluidic mobility shift assay; how it was run: as §1
[4] = biological target: Insulin receptor (Homo sapiens) (UniProt P06213); test: Inhibition of INSR at 30 uM by microfluidic mobility shift assay; how it was run: as §1
[5] = biological target: Ribosomal protein S6 kinase alpha-5 (Homo sapiens) (UniProt O75582); test: Inhibition of MSK1 at 30 uM by microfluidic mobility shift assay; how it was run: as §1
[6] = biological target: T2, MAP kinase-activated protein kinase 5 (Homo sapiens) (UniProt Q8IW41); test: Inhibition of PRAK1 at 30 uM by microfluidic mobility shift assay; how it was run: as §1
T2 sequence (whole entry): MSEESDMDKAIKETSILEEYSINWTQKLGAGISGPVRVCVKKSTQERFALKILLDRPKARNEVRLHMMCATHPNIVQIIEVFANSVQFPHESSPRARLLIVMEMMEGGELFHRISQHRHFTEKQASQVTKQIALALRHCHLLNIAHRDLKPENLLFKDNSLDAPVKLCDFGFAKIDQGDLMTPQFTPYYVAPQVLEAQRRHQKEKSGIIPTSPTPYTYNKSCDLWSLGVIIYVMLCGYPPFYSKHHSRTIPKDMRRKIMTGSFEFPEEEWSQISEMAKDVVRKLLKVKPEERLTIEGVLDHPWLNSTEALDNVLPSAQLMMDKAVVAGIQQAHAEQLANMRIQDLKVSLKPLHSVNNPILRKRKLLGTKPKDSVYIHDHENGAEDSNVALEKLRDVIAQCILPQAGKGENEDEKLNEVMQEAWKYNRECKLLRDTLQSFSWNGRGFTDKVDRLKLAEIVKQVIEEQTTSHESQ

[7] = Aqueous solubility of the compound by HPLC analysis; assay type: physicochemical; settings: water
How it was run: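 Solubility determined by HPLC measurement of the concentration in saturated aqueous solutions of the compounds.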

Chain of Insulin receptor (Homo sapiens) (P06213 28-758 limits assumed): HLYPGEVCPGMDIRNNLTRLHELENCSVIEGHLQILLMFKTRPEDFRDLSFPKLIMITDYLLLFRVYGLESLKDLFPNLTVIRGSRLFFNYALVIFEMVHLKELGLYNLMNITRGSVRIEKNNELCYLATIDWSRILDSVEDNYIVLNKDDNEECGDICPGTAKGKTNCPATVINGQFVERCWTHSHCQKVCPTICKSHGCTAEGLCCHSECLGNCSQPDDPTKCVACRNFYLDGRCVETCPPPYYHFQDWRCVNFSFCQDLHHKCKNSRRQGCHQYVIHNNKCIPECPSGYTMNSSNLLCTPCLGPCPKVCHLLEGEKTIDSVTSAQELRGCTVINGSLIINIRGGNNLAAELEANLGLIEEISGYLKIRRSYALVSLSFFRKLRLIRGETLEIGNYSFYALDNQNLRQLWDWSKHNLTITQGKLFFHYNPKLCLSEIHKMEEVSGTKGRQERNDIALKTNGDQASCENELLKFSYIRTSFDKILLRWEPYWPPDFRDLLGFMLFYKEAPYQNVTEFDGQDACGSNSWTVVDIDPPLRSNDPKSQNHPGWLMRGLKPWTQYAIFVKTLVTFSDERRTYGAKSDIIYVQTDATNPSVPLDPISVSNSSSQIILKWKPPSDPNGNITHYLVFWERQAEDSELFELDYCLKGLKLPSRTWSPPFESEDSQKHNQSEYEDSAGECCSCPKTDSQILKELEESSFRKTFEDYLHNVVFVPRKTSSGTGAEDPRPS
Chain of Insulin receptor (Homo sapiens) (P06213 763-1382 limits assumed): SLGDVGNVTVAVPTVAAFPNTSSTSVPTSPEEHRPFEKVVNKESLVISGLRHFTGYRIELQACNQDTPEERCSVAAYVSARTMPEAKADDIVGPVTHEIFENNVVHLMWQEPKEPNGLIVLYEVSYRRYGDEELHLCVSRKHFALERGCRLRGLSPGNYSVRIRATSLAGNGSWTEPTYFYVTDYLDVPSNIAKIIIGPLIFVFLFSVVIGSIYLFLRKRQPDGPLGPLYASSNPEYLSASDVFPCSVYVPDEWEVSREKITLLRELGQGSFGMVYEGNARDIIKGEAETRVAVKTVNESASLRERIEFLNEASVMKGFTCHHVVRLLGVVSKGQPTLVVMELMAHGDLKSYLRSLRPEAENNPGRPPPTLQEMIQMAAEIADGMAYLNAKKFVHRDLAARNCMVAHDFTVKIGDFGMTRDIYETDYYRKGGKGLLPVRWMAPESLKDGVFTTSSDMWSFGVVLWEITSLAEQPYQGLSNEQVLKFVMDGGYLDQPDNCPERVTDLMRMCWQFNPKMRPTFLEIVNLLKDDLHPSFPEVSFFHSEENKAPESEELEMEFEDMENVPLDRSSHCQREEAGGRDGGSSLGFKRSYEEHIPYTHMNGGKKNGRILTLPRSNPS
Chain of Proto-oncogene tyrosine-protein kinase Src (P12931 2-536 limits assumed): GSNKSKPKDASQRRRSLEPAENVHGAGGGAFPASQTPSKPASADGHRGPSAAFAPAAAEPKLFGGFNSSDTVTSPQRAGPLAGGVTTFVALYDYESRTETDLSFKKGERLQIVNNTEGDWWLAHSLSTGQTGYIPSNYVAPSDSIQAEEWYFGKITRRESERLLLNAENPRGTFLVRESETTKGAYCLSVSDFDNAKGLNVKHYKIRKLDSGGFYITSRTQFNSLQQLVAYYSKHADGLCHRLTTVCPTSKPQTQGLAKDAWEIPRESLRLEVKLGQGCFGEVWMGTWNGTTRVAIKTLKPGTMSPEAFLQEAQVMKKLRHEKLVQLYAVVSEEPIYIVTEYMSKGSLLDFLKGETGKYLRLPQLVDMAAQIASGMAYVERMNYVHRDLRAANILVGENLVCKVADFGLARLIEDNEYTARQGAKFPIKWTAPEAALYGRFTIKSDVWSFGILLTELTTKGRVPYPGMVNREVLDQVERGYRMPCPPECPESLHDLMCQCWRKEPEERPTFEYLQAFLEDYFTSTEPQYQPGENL
Chain of Ribosomal protein S6 kinase alpha-5 (Homo sapiens) (O75582 whole entry, looked up): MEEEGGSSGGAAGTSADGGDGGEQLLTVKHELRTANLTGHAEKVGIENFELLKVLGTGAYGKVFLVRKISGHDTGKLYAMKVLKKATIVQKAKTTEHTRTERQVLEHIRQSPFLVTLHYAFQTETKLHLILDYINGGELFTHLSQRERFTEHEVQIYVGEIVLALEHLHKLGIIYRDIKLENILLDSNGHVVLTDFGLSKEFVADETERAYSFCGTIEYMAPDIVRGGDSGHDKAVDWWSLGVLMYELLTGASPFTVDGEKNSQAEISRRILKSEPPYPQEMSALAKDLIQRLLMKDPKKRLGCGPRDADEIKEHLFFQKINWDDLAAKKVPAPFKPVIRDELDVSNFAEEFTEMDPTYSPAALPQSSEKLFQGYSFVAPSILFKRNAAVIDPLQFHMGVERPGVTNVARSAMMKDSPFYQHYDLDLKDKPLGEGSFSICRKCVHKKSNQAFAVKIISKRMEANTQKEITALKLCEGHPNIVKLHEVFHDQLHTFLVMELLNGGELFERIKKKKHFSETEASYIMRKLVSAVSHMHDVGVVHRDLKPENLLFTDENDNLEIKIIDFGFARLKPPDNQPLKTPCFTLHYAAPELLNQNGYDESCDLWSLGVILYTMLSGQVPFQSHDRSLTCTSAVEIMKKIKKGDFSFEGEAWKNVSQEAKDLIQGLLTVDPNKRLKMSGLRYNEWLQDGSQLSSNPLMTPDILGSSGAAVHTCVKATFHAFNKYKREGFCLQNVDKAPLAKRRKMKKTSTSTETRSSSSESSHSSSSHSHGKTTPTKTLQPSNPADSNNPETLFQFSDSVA
Chain of Tyrosine-protein kinase ABL1 (P00519 whole entry): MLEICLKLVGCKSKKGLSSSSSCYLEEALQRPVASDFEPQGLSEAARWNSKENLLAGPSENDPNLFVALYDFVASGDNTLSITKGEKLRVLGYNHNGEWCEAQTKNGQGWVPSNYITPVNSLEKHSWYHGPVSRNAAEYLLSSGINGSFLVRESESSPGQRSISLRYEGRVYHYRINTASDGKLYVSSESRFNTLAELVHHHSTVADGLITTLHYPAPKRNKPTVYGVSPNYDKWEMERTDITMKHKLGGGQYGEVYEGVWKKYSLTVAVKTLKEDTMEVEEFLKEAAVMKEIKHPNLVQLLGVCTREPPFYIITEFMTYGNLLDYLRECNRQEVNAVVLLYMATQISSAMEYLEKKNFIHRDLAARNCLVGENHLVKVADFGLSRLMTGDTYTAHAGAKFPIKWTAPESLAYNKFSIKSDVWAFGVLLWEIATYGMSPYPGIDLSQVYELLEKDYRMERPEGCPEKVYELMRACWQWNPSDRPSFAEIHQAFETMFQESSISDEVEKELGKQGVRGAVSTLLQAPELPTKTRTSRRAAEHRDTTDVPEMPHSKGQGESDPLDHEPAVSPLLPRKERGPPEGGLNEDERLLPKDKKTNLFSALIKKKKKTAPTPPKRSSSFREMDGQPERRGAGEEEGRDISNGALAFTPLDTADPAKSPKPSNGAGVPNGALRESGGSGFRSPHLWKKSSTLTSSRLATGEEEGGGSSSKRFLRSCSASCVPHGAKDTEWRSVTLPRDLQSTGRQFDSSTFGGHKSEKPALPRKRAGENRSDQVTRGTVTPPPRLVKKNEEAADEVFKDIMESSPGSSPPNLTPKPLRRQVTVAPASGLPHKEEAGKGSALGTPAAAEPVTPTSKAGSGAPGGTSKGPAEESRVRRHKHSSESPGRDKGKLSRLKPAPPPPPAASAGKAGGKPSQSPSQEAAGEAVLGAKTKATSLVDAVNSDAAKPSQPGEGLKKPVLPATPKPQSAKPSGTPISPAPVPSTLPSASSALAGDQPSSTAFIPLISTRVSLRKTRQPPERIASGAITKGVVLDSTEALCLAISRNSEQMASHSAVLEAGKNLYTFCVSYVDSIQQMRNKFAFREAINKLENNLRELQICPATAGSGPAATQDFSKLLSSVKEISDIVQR

| Structure (SMILES) | inhibition [1] [%] | inhibition [2] [%] | inhibition [3] [%] | inhibition [4] [%] | inhibition [5] [%] | inhibition [6] [%] | solubility [7] [µg/mL] |
| --- | --- | --- | --- | --- | --- | --- | --- |
| Cn1nc(N)c2c(=O)[nH]c(-c3ccccc3)cc21 | 6 | 32 | 26 | 2 | 9 | 11 | 76 (≈ 0.316 mM) |
| CC(=O)Nc1nn(C)c2cc(-c3ccccc3)[nH]c(=O)c12 | 28 | 12 | 10 | 5 | 3 | 3 | 79 (≈ 0.28 mM) |
| Cc1cc2c(c(N)nn2C)c(N2CC[C@H](O)C2)n1 | 19 | 3 | -4 | -2 | 4 | 1 | – |
| Cc1cc2c(c(N)nn2C)c(=O)[nH]1 | 0 | 9 | 0 | 3 | 4 | 5 | 1220 (≈ 6.83 mM) |
| COc1ccc(-c2cc3c(c(N)nn3C)c(=O)[nH]2)cc1 | -3 | 62 | 53 | 5 | 9 | 16 | – |
| CN1CCN(c2ccc(-c3cc4nn(-c5ccccc5)c(N)c4c(=O)[nH]3)cc2)CC1 | 23 | 99 | 99 | 8 | 12 | 4 | – |
| Nc1n[nH]c2cc(-c3cccnc3)[nH]c(=O)c12 | 1 | 46 | 37 | 7 | 36 | 12 | – |
| CC(C)(C)c1cc2nn(-c3ccccc3)c(N)c2c(=O)[nH]1 | -1 | 7 | 13 | 4 | -1 | 2 | – |
| Cc1nc(N)c2c(=O)[nH]c(C)cc2n1 | 3 | 9 | 18 | 3 | 0 | 1 | – |
| Cc1cc2c(c(NC(=O)Nc3ccccc3)nn2C)c(=O)[nH]1 | 19 | 17 | 15 | -5 | 0 | 4 | < 1 |
| Nc1n[nH]c2c3c([nH]c(=O)c12)CCCC3 | -5 | 6 | 0 | -3 | 1 | 0 | – |
| COc1cccc(-c2cc3c(c(N)nn3C)c(=O)[nH]2)c1 | 6 | 30 | 21 | 6 | 2 | 6 | – |
| COCCNc1nc(C)cc2c1c(N)nn2C | -10 | 2 | -8 | 0 | 0 | 5 | – |
| COCCNc1nc(-c2ccccc2)cc2c1c(N)nn2C | 20 | 3 | -7 | 1 | 0 | 1 | – |

Results, then the molecule that gave them:

| inhibition [1] [%] | inhibition [2] [%] | inhibition [3] [%] | inhibition [4] [%] | inhibition [5] [%] | inhibition [6] [%] | solubility [7] [µg/mL] | Structure (SMILES) |
| --- | --- | --- | --- | --- | --- | --- | --- |
| 5 | 22 | 4 | 2 | 0 | 3 | – | Cn1nc2c3c(nc(-c4ccccc4)cc31)NCC(=O)N2 |
| 3 | 63 | 40 | 34 | 35 | 18 | – | Nc1n[nH]c2cc(-c3ccccn3)[nH]c(=O)c12 |
| 27 | -2 | -2 | -6 | 4 | 0 | – | Cc1cc2c(c(NS(C)(=O)=O)nn2C)c(=O)[nH]1 |
| 0 | 89 | 89 | 0 | 6 | 12 | – | COc1ccc(-c2cc3nn(-c4ccccc4)c(N)c3c(=O)[nH]2)cc1 |
| 10 | 15 | 23 | 2 | 13 | 13 | – | COc1ccc(-c2c(C)[nH]c(=O)c3c(N)nn(C)c23)cc1 |
| 10 | 46 | 28 | 9 | 29 | 13 | – | Nc1n[nH]c2cc(-c3ccncc3)[nH]c(=O)c12 |
| 6 | 20 | 20 | 2 | 0 | 6 | – | CC(=O)Nc1nn(C)c2cc(-c3ccc(N4CCN(C)CC4)cc3)[nH]c(=O)c12 |
| 35 | 85 | 86 | 17 | 83 | 11 | – | CN1CCN(c2ccc(-c3cc4[nH]nc(N)c4c(=O)[nH]3)cc2)CC1 |
| 10 | 14 | 12 | -2 | 56 | 8 | 1640 (≈ 9.96 mM) | Cc1cc2[nH]nc(N)c2c(=O)[nH]1 |
| 8 | 12 | 19 | 0 | 6 | 3 | – | Cc1cc2nc(N)nc(N)c2c(=O)[nH]1 |
| 43 | 33 | 18 | 9 | 87 | 10 | 794 (≈ 3.43 mM) | Cc1cc2[nH]nc(N)c2c(N2CCCCC2)n1 |
| 21 | 2 | 3 | 2 | 3 | 1 | – | COc1ccc(S(=O)(=O)Nc2nn(C)c3cc(C)[nH]c(=O)c23)c(OC)c1 |
| 4 | 87 | 86 | -2 | 7 | 6 | – | COc1ccccc1-c1cc2nn(-c3ccccc3)c(N)c2c(=O)[nH]1 |
| 0 | 18 | 27 | 16 | -4 | 9 | – | Cn1nc(N)c2c(=O)[nH]c(-c3ccccn3)cc21 |
| -2 | 74 | 61 | 6 | 39 | 11 | – | Nc1n[nH]c2cc(-c3ccc(N4CCOCC4)cc3)[nH]c(=O)c12 |
| -1 | 62 | 44 | 20 | 49 | 10 | – | COc1cccc(-c2cc3[nH]nc(N)c3c(=O)[nH]2)c1 |
| -3 | 37 | 33 | 5 | -4 | -1 | – | Nc1c2c(=O)[nH]c(-c3ccccc3)cc2nn1-c1ccccn1 |
| 7 | 59 | 55 | 6 | 62 | 7 | – | COc1ccc(-c2cc3[nH]nc(N)c3c(=O)[nH]2)cc1 |
